Laboratory results reported in ChEMBL document CHEMBL1773039, “Structure-Activity Study of Dihydrocinnamic Acids and Discovery of the Potent FFA1 (GPR40) Agonist TUG-469” (ACS Med Chem Lett, 2010).
Active and inactive are the calls of the source. The calls are words filed in the database; no cut-off is given here.

Experiments:
[1] = target: Free fatty acid receptor 3 (Homo sapiens) (UniProt O14843); assay: Agonist activity at human GPR41 in HEK293 cells
[2] = species: Homo sapiens; assay: Selectivity for human FFA1 over human PPARgamma
[3] = target: T1, Free fatty acid receptor 1 (Homo sapiens, UniProt O14842); assay: Agonist activity at human FFA1 transfected in 1321N1 cells assessed as calcium mobilization by microplate assay relative to 10 uM TUG-20; format: functional, cell-based
How it was run: (§1)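 Calcium mobilization in hFFA1-expressing cells was measured as full concentration-response curves and reported as pEC50. Efficacy is % of the response to 10 μM of the reference agonist.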

[4] = target: T2, Peroxisome proliferator-activated receptor gamma (Homo sapiens) (UniProt P37231); assay: Transactivation of human PPARgamma ligand binding domain transfected in mouse embryo fibroblasts assessed as renilla luciferase activity at 10 uM by luminometry relative to 1 uM rosiglitazone
T2 sequence (whole entry): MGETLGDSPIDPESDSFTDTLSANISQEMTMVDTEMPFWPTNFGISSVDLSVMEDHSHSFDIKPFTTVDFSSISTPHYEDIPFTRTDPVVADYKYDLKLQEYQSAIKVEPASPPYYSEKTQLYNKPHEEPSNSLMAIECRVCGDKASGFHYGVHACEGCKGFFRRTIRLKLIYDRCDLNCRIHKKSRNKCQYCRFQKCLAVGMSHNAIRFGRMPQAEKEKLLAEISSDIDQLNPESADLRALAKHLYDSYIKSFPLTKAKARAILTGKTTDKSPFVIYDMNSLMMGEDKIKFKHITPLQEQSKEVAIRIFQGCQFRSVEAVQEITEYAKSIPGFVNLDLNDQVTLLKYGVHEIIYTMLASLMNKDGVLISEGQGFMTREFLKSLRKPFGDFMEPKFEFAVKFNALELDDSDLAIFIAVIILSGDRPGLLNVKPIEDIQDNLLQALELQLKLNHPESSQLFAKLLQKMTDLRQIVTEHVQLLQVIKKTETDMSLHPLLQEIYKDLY

[5] = target: T2, Peroxisome proliferator-activated receptor gamma (Homo sapiens); assay: Transactivation of human PPARgamma ligand binding domain transfected in mouse embryo fibroblasts assessed as renilla luciferase activity at 1 uM after 18 hrs by luminometry relative to 1 uM rosiglitazone
[6] = target: Free fatty acid receptor 2 (Homo sapiens) (UniProt O15552); assay: Agonist activity at human GPR43 in HEK293 cells
[7] = target: T1, Free fatty acid receptor 1; assay: Agonist activity at human FFA1 transfected in 1321N1 cells assessed as calcium mobilization by microplate assay; format: functional, cell-based
How it was run: as §1

[8] = Cytotoxicity in mouse embryo fibroblasts at 100 uM; format: cell-based; settings: fibroblast
[9] = target: T1, Free fatty acid receptor 1; assay: Agonist activity at human FFA1 transfected in 1321N1 cells under serum-free condition up to 1 hr by dynamic mass redistribution optical biosensor assay; format: functional, cell-based
How it was run: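 hFFA1-transfected 1321N1 cells were exposed to a range of agonist concentrations. Label-free dynamic mass redistribution was tracked over time as the resonant wavelength shift (pm), a read-out of receptor activation. pEC50 was taken from concentration-response curves of this signal.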

[10] = Induction of 12 mM glucose-stimulated insulin secretion in rat INS-1E cells at 10 uM after 1 hr by radioimmunoassay; format: functional
[11] = target: T2, Peroxisome proliferator-activated receptor gamma (Homo sapiens); assay: Transactivation of human PPARgamma ligand binding domain transfected in mouse embryo fibroblasts at 100 uM after 18 hrs analyzed by photinus and renilla luciferase activity by luminometry relative to 1 uM rosiglitazone
[12] = system: INS-1E; assay: Induction of 2.8 mM glucose-stimulated insulin secretion in rat INS-1E cells at 10 uM after 1 hr by radioimmunoassay; format: functional, cell-based

T1 sequence (O14842 whole entry): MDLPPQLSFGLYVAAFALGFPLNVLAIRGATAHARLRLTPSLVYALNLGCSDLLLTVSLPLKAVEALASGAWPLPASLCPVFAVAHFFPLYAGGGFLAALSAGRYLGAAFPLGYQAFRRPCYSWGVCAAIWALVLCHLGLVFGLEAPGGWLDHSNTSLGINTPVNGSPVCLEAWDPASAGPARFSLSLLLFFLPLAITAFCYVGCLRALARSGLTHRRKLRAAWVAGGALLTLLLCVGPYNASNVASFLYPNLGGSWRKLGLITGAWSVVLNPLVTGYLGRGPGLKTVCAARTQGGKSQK
Chain of Free fatty acid receptor 3 (Homo sapiens) (O14843 whole entry, looked up): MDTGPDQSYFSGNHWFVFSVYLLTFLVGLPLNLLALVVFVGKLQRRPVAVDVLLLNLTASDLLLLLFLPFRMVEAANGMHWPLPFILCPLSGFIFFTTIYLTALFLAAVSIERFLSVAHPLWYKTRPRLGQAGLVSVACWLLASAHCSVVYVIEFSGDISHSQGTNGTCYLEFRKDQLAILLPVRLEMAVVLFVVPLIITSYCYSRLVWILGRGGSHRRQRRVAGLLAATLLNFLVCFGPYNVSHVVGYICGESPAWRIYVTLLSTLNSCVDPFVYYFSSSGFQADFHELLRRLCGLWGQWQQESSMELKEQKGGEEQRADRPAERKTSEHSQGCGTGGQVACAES
Chain of Free fatty acid receptor 2 (Homo sapiens) (O15552 whole entry, looked up): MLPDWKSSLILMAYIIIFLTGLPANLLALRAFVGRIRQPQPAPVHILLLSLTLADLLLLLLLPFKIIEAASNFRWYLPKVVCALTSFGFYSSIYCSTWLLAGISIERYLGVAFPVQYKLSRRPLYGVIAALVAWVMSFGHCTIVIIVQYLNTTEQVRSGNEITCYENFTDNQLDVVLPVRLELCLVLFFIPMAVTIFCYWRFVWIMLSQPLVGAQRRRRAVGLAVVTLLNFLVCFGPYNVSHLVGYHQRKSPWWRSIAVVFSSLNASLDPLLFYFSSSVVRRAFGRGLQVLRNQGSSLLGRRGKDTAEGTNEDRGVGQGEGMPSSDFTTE

Structure (SMILES) | Activity [1] | fold change (FC) [2] | Efficacy [3] | Activity [4] | Activity [5] | Activity [6] | EC50 [7] | Activity [8] | Activity [9] | Activity [10] | Activity [11] | Activity [12]
O=C(O)CCc1ccc(NCc2ccccc2-c2ccccc2)cc1 | inactive | > 100 | 97% | 15% | inactive | inactive | 1070 nM | Toxic | – | – | – | –
Cc1ccccc1-c1cccc(CNc2ccc(CCC(=O)O)cc2)c1 | inactive | > 100 | 114% | – | inactive | inactive | – | – | Active | 55% | 86% | inactive
